Source: ChEMBL document CHEMBL1141396, “Synthesis and mixed lineage kinase activity of pyrrolocarbazole and isoindolone analogs of (+)K-252a” (J Med Chem, 2007)
Active and inactive are the calls of the source. The calls are words filed in the database; no cut-off is given here.

Columns and labels:
[1] = molecular target: T1, Mitogen-activated protein kinase kinase kinase 9 (Homo sapiens, UniProt P80192); assay: Inhibition of GST-MLK1 expressed in baculovirus
[2] = molecular target: Mitogen-activated protein kinase kinase kinase 11 (Homo sapiens, UniProt Q16584); assay: Inhibition of GST-MLK3 expressed in baculovirus
[3] = molecular target: Mitogen-activated protein kinase 8 (Homo sapiens) (UniProt P45983); assay: Inhibition of JNK1 at 1 uM
[4] = molecular target: Epidermal growth factor receptor (Homo sapiens) (UniProt P00533); assay: Inhibition of EGFR at 1 uM
[5] = molecular target: Cyclin-dependent kinase 2 (Homo sapiens) (UniProt P24941); assay: Inhibition of CDK2 at 1 uM
[6] = molecular target: Platelet-derived growth factor receptor beta (Homo sapiens) (UniProt P09619); assay: Inhibition of PDGFRbeta at 1 uM
[7] = molecular target: Angiopoietin-1 receptor (Homo sapiens) (UniProt Q02763); assay: Inhibition of TIE2 at 1 uM
[8] = molecular target: High affinity nerve growth factor receptor (Homo sapiens, UniProt P04629); assay: Inhibition of TrkA
[9] = molecular target: Mitogen-activated protein kinase kinase kinase 10 (Homo sapiens, UniProt Q02779); assay: Inhibition of GST-MLK2
[10] = molecular target: Cyclin-dependent kinase 1 (Homo sapiens) (UniProt P06493); assay: Inhibition of CDK1 at 1 uM
[11] = molecular target: T2, Choline O-acetyltransferase (Rattus norvegicus) (UniProt P32738); assay: Enhancement of choline acetyltransferase activity in embryonic rat spinal cord at 300 nM
T2 sequence (whole entry): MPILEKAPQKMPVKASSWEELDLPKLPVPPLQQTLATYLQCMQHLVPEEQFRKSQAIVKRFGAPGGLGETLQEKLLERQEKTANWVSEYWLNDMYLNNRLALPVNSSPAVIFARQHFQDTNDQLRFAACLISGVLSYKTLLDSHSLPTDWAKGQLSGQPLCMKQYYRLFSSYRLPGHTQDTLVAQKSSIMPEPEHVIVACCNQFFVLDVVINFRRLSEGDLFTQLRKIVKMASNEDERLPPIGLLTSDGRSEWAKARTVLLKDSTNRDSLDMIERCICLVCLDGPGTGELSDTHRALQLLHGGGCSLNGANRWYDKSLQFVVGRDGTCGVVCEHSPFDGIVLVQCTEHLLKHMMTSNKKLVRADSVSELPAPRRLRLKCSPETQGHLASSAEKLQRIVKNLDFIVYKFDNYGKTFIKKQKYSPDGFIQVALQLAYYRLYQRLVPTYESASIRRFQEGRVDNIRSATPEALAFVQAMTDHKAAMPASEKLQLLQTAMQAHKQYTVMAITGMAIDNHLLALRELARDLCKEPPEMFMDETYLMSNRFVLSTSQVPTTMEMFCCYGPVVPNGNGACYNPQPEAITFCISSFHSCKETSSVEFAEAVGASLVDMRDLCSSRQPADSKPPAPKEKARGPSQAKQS
Outline: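 Embryonic rat spinal cord cultures; compounds at 300 nM, ChAT activity measured after 2 days in culture, expressed as percent of basal (100%). K-252a run as internal control. Mean ± standard deviation of three independent experiments.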

[12] = molecular target: Mitogen-activated protein kinase 14 (Homo sapiens) (UniProt Q16539); assay: Inhibition of p38-alpha at 1 uM
[13] = molecular target: T1, Mitogen-activated protein kinase kinase kinase 9; assay: Inhibition of MKK4 phosphorylation in MLK1 transfected CHO cells after 1 hr; format: functional, cell-based
Outline: (§1)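 CHO cells transfected with MLK1 plus dominant-negative MKK4 cDNA. Compound exposure 1 h, tested up to 1 µM. Phospho-MKK4 read by ELISA.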
Target sequence in this assay (P80192 whole entry): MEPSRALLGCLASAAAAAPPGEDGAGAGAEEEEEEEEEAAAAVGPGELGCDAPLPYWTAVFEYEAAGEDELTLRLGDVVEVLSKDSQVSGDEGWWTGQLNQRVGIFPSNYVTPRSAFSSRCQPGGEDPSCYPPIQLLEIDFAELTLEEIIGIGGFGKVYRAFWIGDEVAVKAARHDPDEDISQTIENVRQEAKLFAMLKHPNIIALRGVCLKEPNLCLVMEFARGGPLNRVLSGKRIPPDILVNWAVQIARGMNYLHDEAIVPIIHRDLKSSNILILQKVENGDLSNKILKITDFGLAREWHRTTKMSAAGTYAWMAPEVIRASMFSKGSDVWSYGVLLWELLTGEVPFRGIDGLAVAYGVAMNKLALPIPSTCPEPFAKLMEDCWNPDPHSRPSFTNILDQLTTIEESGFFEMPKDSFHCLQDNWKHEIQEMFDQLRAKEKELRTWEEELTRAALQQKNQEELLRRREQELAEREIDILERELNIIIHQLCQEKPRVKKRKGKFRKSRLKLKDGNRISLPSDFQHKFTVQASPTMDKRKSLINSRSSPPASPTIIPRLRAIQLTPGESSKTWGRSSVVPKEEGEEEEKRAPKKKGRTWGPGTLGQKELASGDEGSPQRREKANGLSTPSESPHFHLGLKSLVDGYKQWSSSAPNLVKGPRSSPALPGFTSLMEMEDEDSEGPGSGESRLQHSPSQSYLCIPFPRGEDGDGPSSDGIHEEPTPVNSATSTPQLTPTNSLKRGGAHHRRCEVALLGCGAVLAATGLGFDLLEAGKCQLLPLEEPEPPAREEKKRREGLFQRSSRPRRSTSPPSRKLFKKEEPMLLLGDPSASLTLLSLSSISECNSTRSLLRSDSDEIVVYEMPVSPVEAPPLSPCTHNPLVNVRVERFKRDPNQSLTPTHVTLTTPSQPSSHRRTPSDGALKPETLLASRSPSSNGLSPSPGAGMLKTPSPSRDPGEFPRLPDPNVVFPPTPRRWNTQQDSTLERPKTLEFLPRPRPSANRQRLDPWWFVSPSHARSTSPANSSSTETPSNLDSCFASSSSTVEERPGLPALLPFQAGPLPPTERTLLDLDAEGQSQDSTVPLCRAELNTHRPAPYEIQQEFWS

Protein kinase C (PKC) = assay: Inhibition of PKC; format: protein assay, Homo sapiens
[14] = molecular target: Vascular endothelial growth factor receptor 2 (Homo sapiens, UniProt P35968); assay: Inhibition of VEGFR2
[15] = molecular target: Insulin receptor (Homo sapiens) (UniProt P06213); assay: Inhibition of IRKbeta at 1 uM
[16] = molecular target: Fibroblast growth factor receptor 1 (Homo sapiens) (UniProt P11362); assay: Inhibition of FGFR1 at 1 uM
[17] = molecular target: T1, Mitogen-activated protein kinase kinase kinase 9; assay: Inhibition of MKK4 phosphorylation in MLK1 transfected CHO cells at 1 uM after 1 hr; format: functional, cell-based; outline: as §1
Target sequence in this assay (P80192 whole entry): as above

High affinity nerve growth factor receptor, sequence (P04629 whole entry): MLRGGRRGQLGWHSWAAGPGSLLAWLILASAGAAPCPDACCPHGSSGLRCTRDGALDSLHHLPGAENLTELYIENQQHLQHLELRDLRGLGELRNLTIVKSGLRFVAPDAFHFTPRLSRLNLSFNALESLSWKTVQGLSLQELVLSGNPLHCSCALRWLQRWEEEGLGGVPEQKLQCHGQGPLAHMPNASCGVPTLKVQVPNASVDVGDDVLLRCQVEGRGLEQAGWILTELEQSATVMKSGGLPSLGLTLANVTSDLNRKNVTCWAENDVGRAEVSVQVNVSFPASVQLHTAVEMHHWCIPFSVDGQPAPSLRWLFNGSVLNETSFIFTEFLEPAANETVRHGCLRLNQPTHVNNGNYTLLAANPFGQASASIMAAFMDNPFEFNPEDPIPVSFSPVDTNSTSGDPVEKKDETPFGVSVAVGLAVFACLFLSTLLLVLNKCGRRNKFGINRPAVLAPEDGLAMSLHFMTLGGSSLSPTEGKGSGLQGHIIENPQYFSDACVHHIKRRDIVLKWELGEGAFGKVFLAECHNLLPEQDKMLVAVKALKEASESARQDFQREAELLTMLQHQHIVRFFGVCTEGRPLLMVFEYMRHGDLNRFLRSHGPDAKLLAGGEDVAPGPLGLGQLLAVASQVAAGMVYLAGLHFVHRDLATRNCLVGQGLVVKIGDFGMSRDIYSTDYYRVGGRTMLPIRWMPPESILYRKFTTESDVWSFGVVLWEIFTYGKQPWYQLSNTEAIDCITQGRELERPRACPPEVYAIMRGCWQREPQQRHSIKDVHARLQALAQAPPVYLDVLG
Fibroblast growth factor receptor 1 (Homo sapiens), sequence (P11362 22-822 limits assumed): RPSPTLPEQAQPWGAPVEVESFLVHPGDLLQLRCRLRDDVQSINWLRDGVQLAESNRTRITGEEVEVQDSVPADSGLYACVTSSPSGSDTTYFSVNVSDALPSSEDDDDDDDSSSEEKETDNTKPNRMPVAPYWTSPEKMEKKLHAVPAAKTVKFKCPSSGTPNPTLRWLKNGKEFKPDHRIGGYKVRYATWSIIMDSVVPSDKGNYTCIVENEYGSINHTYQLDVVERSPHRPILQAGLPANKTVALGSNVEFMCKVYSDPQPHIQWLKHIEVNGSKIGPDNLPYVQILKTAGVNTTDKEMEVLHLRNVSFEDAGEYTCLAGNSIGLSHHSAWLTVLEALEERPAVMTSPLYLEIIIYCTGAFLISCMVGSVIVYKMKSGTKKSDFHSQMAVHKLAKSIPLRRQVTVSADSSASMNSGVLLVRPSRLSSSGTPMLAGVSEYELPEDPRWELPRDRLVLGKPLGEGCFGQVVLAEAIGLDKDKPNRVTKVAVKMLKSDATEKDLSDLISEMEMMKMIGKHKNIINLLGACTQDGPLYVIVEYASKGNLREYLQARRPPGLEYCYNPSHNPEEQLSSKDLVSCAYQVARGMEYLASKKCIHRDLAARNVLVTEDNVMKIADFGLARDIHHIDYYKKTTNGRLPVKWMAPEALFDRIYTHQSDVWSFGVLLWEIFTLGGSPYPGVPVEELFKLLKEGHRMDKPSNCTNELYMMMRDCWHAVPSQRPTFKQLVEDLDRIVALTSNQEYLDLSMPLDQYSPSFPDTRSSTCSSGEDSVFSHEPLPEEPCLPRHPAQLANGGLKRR
Mitogen-activated protein kinase 14 (Homo sapiens), sequence (Q16539 whole entry): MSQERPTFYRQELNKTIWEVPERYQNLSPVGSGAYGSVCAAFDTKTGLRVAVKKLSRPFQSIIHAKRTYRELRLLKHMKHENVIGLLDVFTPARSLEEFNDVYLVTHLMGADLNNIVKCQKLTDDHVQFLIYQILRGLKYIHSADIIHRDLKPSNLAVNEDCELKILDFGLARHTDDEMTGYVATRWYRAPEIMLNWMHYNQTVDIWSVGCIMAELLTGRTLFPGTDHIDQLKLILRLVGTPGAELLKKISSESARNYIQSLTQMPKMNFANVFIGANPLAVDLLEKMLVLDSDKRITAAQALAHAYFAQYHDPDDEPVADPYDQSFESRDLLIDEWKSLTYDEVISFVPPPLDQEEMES
Mitogen-activated protein kinase kinase kinase 10, sequence (Q02779 whole entry): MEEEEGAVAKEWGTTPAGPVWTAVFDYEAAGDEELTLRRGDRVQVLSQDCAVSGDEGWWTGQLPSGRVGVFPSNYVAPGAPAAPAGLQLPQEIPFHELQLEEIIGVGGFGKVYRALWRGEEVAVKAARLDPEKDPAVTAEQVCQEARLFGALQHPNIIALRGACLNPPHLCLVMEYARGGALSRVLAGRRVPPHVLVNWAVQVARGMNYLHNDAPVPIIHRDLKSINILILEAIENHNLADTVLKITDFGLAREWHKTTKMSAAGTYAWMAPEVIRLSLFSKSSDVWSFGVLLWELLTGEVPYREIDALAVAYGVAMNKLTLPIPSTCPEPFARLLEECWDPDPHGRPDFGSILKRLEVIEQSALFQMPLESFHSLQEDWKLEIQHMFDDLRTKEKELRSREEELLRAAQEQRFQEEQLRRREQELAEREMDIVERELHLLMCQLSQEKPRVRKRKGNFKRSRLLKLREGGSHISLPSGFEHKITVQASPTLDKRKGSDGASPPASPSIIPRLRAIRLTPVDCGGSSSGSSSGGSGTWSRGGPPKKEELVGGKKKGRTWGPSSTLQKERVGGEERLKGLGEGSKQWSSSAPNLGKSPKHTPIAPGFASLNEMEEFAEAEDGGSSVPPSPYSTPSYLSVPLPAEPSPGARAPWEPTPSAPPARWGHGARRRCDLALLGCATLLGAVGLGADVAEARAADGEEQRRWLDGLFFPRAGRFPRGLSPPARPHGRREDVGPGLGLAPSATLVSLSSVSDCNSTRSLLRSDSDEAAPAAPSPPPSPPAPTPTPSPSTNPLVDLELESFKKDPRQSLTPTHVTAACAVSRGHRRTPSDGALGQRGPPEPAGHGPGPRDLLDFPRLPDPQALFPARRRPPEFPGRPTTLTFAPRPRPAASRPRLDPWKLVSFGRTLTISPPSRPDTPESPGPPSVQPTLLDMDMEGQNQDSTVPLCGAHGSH
Cyclin-dependent kinase 1 (Homo sapiens), sequence (P06493 whole entry, looked up): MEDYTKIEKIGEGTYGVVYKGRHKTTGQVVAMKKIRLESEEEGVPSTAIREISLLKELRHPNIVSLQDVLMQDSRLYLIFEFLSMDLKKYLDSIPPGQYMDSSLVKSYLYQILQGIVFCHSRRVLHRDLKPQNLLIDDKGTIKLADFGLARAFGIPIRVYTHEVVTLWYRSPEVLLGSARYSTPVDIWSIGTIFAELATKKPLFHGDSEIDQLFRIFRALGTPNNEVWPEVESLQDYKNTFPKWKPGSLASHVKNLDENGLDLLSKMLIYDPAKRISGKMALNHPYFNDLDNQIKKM
Mitogen-activated protein kinase 8 (Homo sapiens), sequence (P45983 whole entry): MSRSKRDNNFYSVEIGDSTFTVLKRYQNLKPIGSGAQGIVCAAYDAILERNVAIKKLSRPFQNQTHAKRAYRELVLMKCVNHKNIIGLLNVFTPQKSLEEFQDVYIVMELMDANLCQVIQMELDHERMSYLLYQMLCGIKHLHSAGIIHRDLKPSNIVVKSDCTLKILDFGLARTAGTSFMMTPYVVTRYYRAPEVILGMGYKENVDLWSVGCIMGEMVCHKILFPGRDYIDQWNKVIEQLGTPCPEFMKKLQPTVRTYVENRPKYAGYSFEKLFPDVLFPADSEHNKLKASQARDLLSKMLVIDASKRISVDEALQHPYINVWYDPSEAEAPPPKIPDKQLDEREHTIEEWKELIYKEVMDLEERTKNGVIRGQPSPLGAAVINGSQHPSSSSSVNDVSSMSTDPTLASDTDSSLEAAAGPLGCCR

`O=C1NC(=O)c2c1c1c3ccccc3sc1c1sc3ccccc3c21` was tested, and the IC50 [1] was over 300 nM and the IC50 [2] was over 300 nM.
Molecule `O=C1NC(=O)c2c1c1c(c3[nH]c4ccccc4c23)CCc2ccccc2-1` has an inhibition [3] of under 30%, an inhibition [4] of under 30% and an IC50 [1] of 22 nM. For the same molecule, the inhibition [5] was under 30%, the inhibition [6] was under 30% and the inhibition [7] was under 30%. It also gave an IC50 [8] of over 1000 nM, an IC50 [9] of 339 nM and an inhibition [10] of under 30%. It also gave an Activity [11] of 178%, an inhibition [12] of under 30% and an IC50 [13] of 90 nM. It also gave an IC50 (Protein kinase C (PKC)) of 83 nM, an IC50 [14] of over 300 nM and an inhibition [15] of under 30%. The IC50 [2] was 12 nM and the inhibition [16] was under 30%.
With `O=C1NCc2c3c(c4[nH]c5ccccc5c4c21)CCc1ccccc1-3` the inhibition [3] was under 30%, the inhibition [4] was under 30% and the IC50 [1] was 46 nM. The inhibition [5] was under 30%, the inhibition [6] was under 30% and the inhibition [7] was under 30%. For the same molecule, the IC50 [8] was over 1000 nM, the IC50 [9] was 3450 nM and the inhibition [10] was under 30%. The Activity [11] was 171%, the inhibition [12] was under 30% and the IC50 [13] was 274 nM. The IC50 (Protein kinase C (PKC)) was 205 nM, the IC50 [14] was over 300 nM and the inhibition [15] was under 30%. The IC50 [2] was 22 nM and the inhibition [16] was under 30%.
For `O=C1NCc2c1c1c3ccccc3oc1c1[nH]c3ccccc3c21`, the IC50 [1] was over 10000 nM, the Activity [11] was “inactive” and the IC50 [2] was 1110 nM.
For `O=C1NCc2c1c1c3ccccc3[nH]c1c1sc3ccccc3c21`, the IC50 [1] was 1800 nM and the IC50 [2] was 171 nM.
With `O=C1NCc2c3c(c4[nH]c5ccccc5c4c21)Cc1ccccc1-3` the inhibition [3] was under 30%, the inhibition [4] was under 30% and the IC50 [1] was 167 nM. For the same molecule, the inhibition [5] was under 30%, the inhibition [6] was under 30% and the inhibition [7] was under 30%. It also gave an IC50 [9] of 2660 nM, an Inhibition [17] of 22% and an inhibition [10] of under 30%. It also gave an Activity [11] of 155%, an inhibition [12] of under 30% and an IC50 (Protein kinase C (PKC)) of over 1000 nM. The inhibition [15] was under 30%, the IC50 [2] was 87 nM and the inhibition [16] was under 30%.
In the case of `O=C1NC(=O)c2c1c1c3ccccc3ccc1c1[nH]c3ccccc3c21`, the IC50 [1] is reported as 300 nM and the IC50 [2] is reported as 300 nM.
For `O=C1NCc2c1c1c(c3[nH]c4ccccc4c23)-c2ccccc2C1`, the Activity [1] was “inactive” and the Activity [2] was “inactive”.
For `O=C1NCc2c1c1c(c3sc4ccccc4c23)Cc2ccccc2-1`, the IC50 [1] was 482 nM and the IC50 [2] was 157 nM.
`O=C1NCc2c1c1c3ccccc3[nH]c1c1oc3ccccc3c21` was tested, and the IC50 [1] was 308 nM, the Activity [11] was “inactive” and the IC50 [2] was 270 nM.
`O=C1NCc2c3c(c4sc5ccccc5c4c21)Cc1ccccc1-3` gave an IC50 [1] of 615 nM and an IC50 [2] of 110 nM.
`O=C1NCc2c1c1c(c3c2-c2ccccc2C3)Cc2ccccc2-1` was tested, and the IC50 [1] was 1410 nM and the IC50 [2] was 277 nM.
With `O=C1NCc2c1c1c3ccccc3sc1c1sc3ccccc3c21` the IC50 [1] was over 10000 nM, the Activity [11] was “inactive” and the IC50 [2] was over 10000 nM.
Work on `COC(=O)[C@]1(O)C[C@@H]2O[C@@]1(C)n1c3ccccc3c3c4c(c5c6ccccc6n2c5c31)C(=O)NC4` yielded an IC50 [9] of 45 nM.
`O=C1NCc2c1c1c3ccccc3sc1c1[nH]c3ccccc3c21` was tested, and the inhibition [3] was under 30%, the inhibition [4] was under 30% and the IC50 [1] was 111 nM. It also gave an inhibition [5] of under 30%, an inhibition [6] of under 30% and an inhibition [7] of under 30%. The IC50 [8] was 88 nM, the IC50 [9] was 2090 nM and the Inhibition [17] was 3%. For the same molecule, the inhibition [10] was under 30%, the Activity [11] was 138% and the inhibition [12] was under 30%. It also gave an IC50 (Protein kinase C (PKC)) of over 1000 nM, an IC50 [14] of over 300 nM and an inhibition [15] of under 30%. The IC50 [2] was 26 nM and the inhibition [16] was under 30%.
For `O=C1NC(=O)c2c1c1c3ccccc3[nH]c1c1sc3ccccc3c21`, the IC50 [1] was 68 nM and the IC50 [2] was 58 nM.
For `O=C1NC(=O)c2c1c1c(c3[nH]c4ccccc4c23)Cc2ccccc2-1`, the IC50 [1] was over 300 nM and the IC50 [2] was over 300 nM.
In the case of `O=C1NC(=O)c2c1c1c(c3c2-c2ccccc2C3)Cc2ccccc2-1`, the IC50 [1] is reported as over 300 nM, the Activity [11] is reported as “inactive” and the IC50 [2] is reported as over 300 nM.
`O=C1NC(=O)c2c1c1c(c3sc4ccccc4c23)Cc2ccccc2-1` gave an IC50 [1] of over 300 nM and an IC50 [2] of over 300 nM.
For `O=C1NCc2c3c(c4[nH]c5ccccc5c4c21)-c1ccccc1C3`, the Activity [1] was “inactive” and the Activity [2] was “inactive”.
In the case of `O=C1NC(=O)c2c1c1c3ccccc3[nH]c1c1oc3ccccc3c21`, the IC50 [1] is reported as over 300 nM, the Activity [11] is reported as “inactive” and the IC50 [2] is reported as over 300 nM.
For `O=C1NCc2c1c1c(c3[nH]c4ccccc4c23)Cc2ccccc2-1`, the inhibition [3] was under 30%, the inhibition [4] was under 30% and the IC50 [1] was 69 nM. For the same molecule, the inhibition [5] was under 30%, the inhibition [6] was under 30% and the inhibition [7] was under 30%. The IC50 [9] was 364 nM, the Inhibition [17] was 19% and the inhibition [10] was under 30%. It also gave an Activity [11] of 152%, an inhibition [12] of under 30% and an IC50 (Protein kinase C (PKC)) of 1196 nM. It also gave an inhibition [15] of under 30%, an IC50 [2] of 40 nM and an inhibition [16] of under 30%.
`O=C1NCc2c1c1c3ccccc3[nH]c1c1[nH]c3ccccc3c21` [STAUROSPORINONE] gave an IC50 [1] of 138 nM and an IC50 [2] of 49 nM.
